Activity calls are given as the source filed them. The calls are words filed in the database; no cut-off is given here.
Columns and labels:
THP-1 [1] = assay: Effect on IFN-gamma gene expression in THP1 cells treated with Aspergillus fumigatus hyphae after 6 hrs by cDNA array hybridization; type: functional, Homo sapiens
Summary of the method: (§1)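 THP-1 cells primed with 10 ng/ml PMA for 6 h, rested 22 h, then exposed 6 h at 37°C to sonicated, nonviable AF 4215 hyphal fragments (E:T 10:1) with or without 0.1 μg/ml VRC. Total RNA (4 μg) reverse-transcribed to biotin-labelled cDNA and hybridised to a 96-gene inflammatory cytokine/receptor nylon array. Chemiluminescent read-out normalised to GAPDH; fold change against untreated cells; >2.5-fold counted significant; three independent arrays.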

THP-1 [2] = assay: Decrease in MIP1-beta production in THP1 cells stimulated with Aspergillus fumigatus hyphae at 0.1 ug/ml after 6 hrs; type: functional, cell-based; conditions: Homo sapiens
Summary of the method: (§2)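 PMA-primed THP-1 cells (1 × 10^6/ml) incubated 6 h at 37°C with hyphal fragments (E:T 10:1) with or without 0.1 μg/ml VRC. Supernatant IL-1β, TNF-α, IL-12, MCP-1 and MIP-1β measured by sandwich ELISA in duplicate at 450/540 nm. Five independent experiments, means ± SEM; ANOVA with Dunnett's test against untreated cells.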

THP-1 [3] = assay: Effect on CCL2 gene expression in THP1 cells treated with Aspergillus fumigatus hyphae by RT-PCR; type: functional, Homo sapiens
Summary of the method: (§3)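 THP-1 cells PMA-primed and exposed to hyphal fragments (E:T 10:1) with or without 0.1 μg/ml VRC. One-step RT-PCR on 0.5 μg total RNA with M-MuLV: 48°C 30 min, then 30 cycles of 94°C 15 s, 53°C 30 s, 72°C 1 min. Products run on 1.5% agarose and quantified by densitometry after normalisation to an internal control; three independent experiments.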

THP-1 [4] = assay: Effect on CCL4 gene expression in THP1 cells treated with Aspergillus fumigatus hyphae after 6 hrs by cDNA array hybridization relative to control; type: functional, Homo sapiens; summary of the method: as §1
THP-1 [5] = assay: Effect on IL1R1 gene expression in THP1 cells treated with Aspergillus fumigatus hyphae after 6 hrs by cDNA array hybridization; type: functional, Homo sapiens; summary of the method: as §1
THP-1 [6] = assay: Effect on IL16 gene expression in THP1 cells treated with Aspergillus fumigatus hyphae after 6 hrs by cDNA array hybridization; type: functional, Homo sapiens; summary of the method: as §1
THP-1 [7] = assay: Effect on CXCL6 gene expression in THP1 cells treated with Aspergillus fumigatus hyphae after 6 hrs by cDNA array hybridization relative to control; type: functional, Homo sapiens; summary of the method: as §1
THP-1 [8] = assay: Decrease in MCP1 production in THP1 cells stimulated with Aspergillus fumigatus hyphae at 0.1 ug/ml after 6 hrs; type: functional, cell-based; conditions: Homo sapiens; summary of the method: as §2
THP-1 [9] = assay: Effect on CCL7 gene expression in THP1 cells treated with Aspergillus fumigatus hyphae after 6 hrs by cDNA array hybridization relative to control; type: functional, Homo sapiens; summary of the method: as §1
THP-1 [10] = assay: Effect on CCL3 gene expression in THP1 cells treated with Aspergillus fumigatus hyphae after 6 hrs by cDNA array hybridization relative to control; type: functional, Homo sapiens; summary of the method: as §1
THP-1 [11] = assay: Increase in IL12 production in THP1 cells stimulated with Aspergillus fumigatus hyphae at 0.1 ug/ml after 6 hrs; type: functional, cell-based; conditions: Homo sapiens; summary of the method: as §2
THP-1 [12] = assay: Increase in TNFalpha production in THP1 cells stimulated with Aspergillus fumigatus hyphae at 0.1 ug/ml after 6 hrs; type: functional, cell-based; conditions: Homo sapiens; summary of the method: as §2
THP-1 [13] = assay: Effect on CXCL13 gene expression in THP1 cells treated with Aspergillus fumigatus hyphae after 6 hrs by cDNA array hybridization relative to control; type: functional, Homo sapiens; summary of the method: as §1
THP-1 [14] = assay: Effect on IL11 gene expression in THP1 cells treated with Aspergillus fumigatus hyphae after 6 hrs by cDNA array hybridization; type: functional, Homo sapiens; summary of the method: as §1
THP-1 [15] = assay: Effect on IL12A gene expression in THP1 cells treated with Aspergillus fumigatus hyphae after 6 hrs by cDNA array hybridization; type: functional, Homo sapiens; summary of the method: as §1
CCL16 (Homo sapiens) = assay: Effect on CCL16 gene expression in THP1 cells treated with Aspergillus fumigatus hyphae after 6 hrs by cDNA array hybridization relative to control
THP-1 [16] = assay: Effect on CCL5 gene expression in THP1 cells treated with Aspergillus fumigatus hyphae after 6 hrs by cDNA array hybridization relative to control; type: functional, Homo sapiens; summary of the method: as §1
Aspergillus fumigatus [17] = assay: Antifungal activity against Aspergillus fumigatus hyphae incubated with THP1 cells assessed as hyphal damage at 0.1 ug/ml after 6 hrs by XTT assay; type: functional, THP-1
Summary of the method: (§4)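 A. fumigatus AF 4215 hyphae grown 16 h at 37°C in yeast nitrogen base with 2% glucose, then medium changed to RPMI 1640 + 10% heat-inactivated FCS. PMA-induced THP-1 cells added at E:T 10:1, VRC at 0.1 μg/ml, or both, 6 h at 37°C, 5% CO2. THP-1 lysed with water. XTT 0.25 mg/ml plus coenzyme Q0 40 μg/ml, 1 h. OD 450/690 nm; damage = (1 − X/C)×100 against hyphae-only wells; duplicates.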

THP-1 [18] = assay: Effect on TGFB1 gene expression in THP1 cells treated with Aspergillus fumigatus hyphae after 6 hrs by cDNA array hybridization; type: functional, Homo sapiens; summary of the method: as §1
THP-1 [19] = assay: Effect on TNFA gene expression in THP1 cells treated with Aspergillus fumigatus hyphae after 6 hrs by cDNA array hybridization; type: functional, Homo sapiens; summary of the method: as §1
THP-1 [20] = assay: Effect on CCL21 gene expression in THP1 cells treated with Aspergillus fumigatus hyphae after 6 hrs by cDNA array hybridization relative to control; type: functional, Homo sapiens; summary of the method: as §1
THP-1 [21] = assay: Effect on CCL15 gene expression in THP1 cells treated with Aspergillus fumigatus hyphae after 6 hrs by cDNA array hybridization relative to control; type: functional, Homo sapiens; summary of the method: as §1
THP-1 [22] = assay: Effect on TNFA gene expression in THP1 cells treated with Aspergillus fumigatus hyphae by RT-PCR; type: functional, Homo sapiens; summary of the method: as §3
THP-1 [23] = assay: Effect on CCL2 gene expression in THP1 cells treated with Aspergillus fumigatus hyphae after 6 hrs by cDNA array hybridization relative to control; type: functional, Homo sapiens; summary of the method: as §1
THP-1 [24] = assay: Effect on CCL20 gene expression in THP1 cells treated with Aspergillus fumigatus hyphae after 6 hrs by cDNA array hybridization relative to control; type: functional, Homo sapiens; summary of the method: as §1
THP-1 [25] = assay: Effect on CCL11 gene expression in THP1 cells treated with Aspergillus fumigatus hyphae after 6 hrs by cDNA array hybridization relative to control; type: functional, Homo sapiens; summary of the method: as §1
Aspergillus fumigatus [26] = assay: Antifungal activity against Aspergillus fumigatus hyphae assessed as hyphal damage at 0.1 ug/ml after 6 hrs by XTT assay; type: functional; summary of the method: as §4
THP-1 [27] = assay: Effect on IL12B gene expression in THP1 cells treated with Aspergillus fumigatus hyphae after 6 hrs by cDNA array hybridization; type: functional, Homo sapiens; summary of the method: as §1
THP-1 [28] = assay: Effect on CCL4 gene expression in THP1 cells treated with Aspergillus fumigatus hyphae by RT-PCR; type: functional, Homo sapiens; summary of the method: as §3
THP-1 [29] = assay: Increase in IL1-beta production in THP1 cells stimulated with Aspergillus fumigatus hyphae at 0.1 ug/ml after 6 hrs; type: functional, cell-based; conditions: Homo sapiens; summary of the method: as §2

C[C@@H](c1ncncc1F)[C@](O)(Cn1cncn1)c1ccc(F)cc1F [VORICONAZOLE] was tested, and the Fold change (THP-1 [1]) was 3.3, the Activity (THP-1 [2]) was “Active” and the Fold change (THP-1 [3]) was -3. The Fold change (THP-1 [4]) was 5.2, the Fold change (THP-1 [5]) was 6.3 and the Fold change (THP-1 [6]) was -7.7. For the same compound, the Fold change (THP-1 [7]) was 3.5, the Activity (THP-1 [8]) was “Active” and the Fold change (THP-1 [9]) was 11.3. The Fold change (THP-1 [10]) was 19.3, the Activity (THP-1 [11]) was “Active” and the Activity (THP-1 [12]) was “Active”. For the same compound, the Fold change (THP-1 [13]) was 7, the Fold change (THP-1 [14]) was 6.4 and the Fold change (THP-1 [15]) was -3.3. For the same compound, the Fold change (CCL16 (Homo sapiens)) was 0.04, the Fold change (THP-1 [16]) was 17.7 and the Activity (Aspergillus fumigatus [17]) was 42.11%. For the same compound, the Fold change (THP-1 [18]) was 5.9, the Fold change (THP-1 [19]) was 3.1 and the Fold change (THP-1 [20]) was -2.6. It also gave a Fold change (THP-1 [21]) of 10.1, a Fold change (THP-1 [22]) of 2.6 and a Fold change (THP-1 [23]) of -2.4. For the same compound, the Fold change (THP-1 [24]) was -2.5, the Fold change (THP-1 [25]) was 2.5 and the Activity (Aspergillus fumigatus [26]) was 26.77%. The Fold change (THP-1 [27]) was -6, the Fold change (THP-1 [28]) was 4 and the Activity (THP-1 [29]) was “Active”.

Source: ChEMBL document CHEMBL1142076, “Expression of immunomodulatory genes in human monocytes induced by voriconazole in the presence of Aspergillus fumigatus” (2007)
